Measured values taken from the RNAGym collection of RNA variant scans (doi:10.1038/nmeth.2970).

B1: NELF-E aptamer (parent)
chain: CCCAACGACUGCCGAGCGAGAUUACGCUUGAGCGCCCCACUGAGGAUGCCCACGGGCGAUUGGGGCACGG

Variants of: B1
Experiment: HiTS-RAP
Settings: with NELF-E (Drosophila)
How it was run: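 Aptamer DNA templates carrying a T7 promoter and ter site were sequenced on an Illumina GAIIx flowcell, then transcribed in situ by T7 RNA polymerase and halted by GST-Tus (30 minutes, 37°C). Clusters were imaged after 30-minute room-temperature equilibration with NELF-E-mOrange at 0.064 to 1000 nM in HEPES binding buffer, and only the first binding curve was used. Intensities were normalised to sequencing intensity and averaged per sequence. Kd came from weighted Hill fits, keeping fits with variance below 1,000,000.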

Variant	Kd
C6G G65A	4.46 nM
U10G A67C	5.03 nM
G42U	10.5 nM
A8G G55A	10 nM
U23G C40G	5.5 nM
U29G G55C	5.81 nM
C6G U60G	5.7 nM
G34U	5.56 nM
G16U A21U	6.82 nM
A39C	20.5 nM
A4G G45A	85.6 nM
G7U G45A	21.8 nM
G14A A31G	5.95 nM
A24G U60C	12.8 nM
C6U U41A	82.3 nM
G11U A31U	6.12 nM
G65U C66G	4.98 nM
A5U A8U	6.78 nM
G11U G34A	6.7 nM
A5U G7A	6.51 nM
A4U A31G	6.99 nM
C6G U28A	5.13 nM
C6G U28C	9 nM
C6G G18U	6.37 nM

Variant	Kd
A24G A67U	7.95 nM
A5U G65U	8.58 nM
A5U G65A	6.8 nM
C12G A15G	6.14 nM
G44C	27.5 nM
G11U A19U	7.3 nM
G18U	5.57 nM
G11U G65U	7.6 nM
A19G G55U	10.6 nM
A4G A43C	90.1 nM
G16A U41G	6.55 nM
G58A	9.31 nM
A19U U41G	4.74 nM
C6G C40G	8.23 nM
A19G G63U	14.8 nM
G7U A24G	6.71 nM
A4G C50A	17.7 nM
G54A A59G	73.6 nM
A15G A19G	6.95 nM
U10C U29C	7.71 nM
C9G U29G	5.58 nM
C12G G55A	7.66 nM
A8G G20U	6.35 nM
U22G U47A	11.3 nM

Variant	Kd
C13U G16U	6.59 nM
U10G G14U	5.99 nM
U22G G65A	5.12 nM
U29G C66U	4.32 nM
A4G G62A	20.8 nM
C6G G7C	7.44 nM
G7U U60C	10.9 nM
U22G C27G	8.09 nM
U10G A39U	24.6 nM
A5U C17U	6.66 nM
G7U U22C	5.8 nM
A8U G64U	9.52 nM
A8G G63A	16.1 nM
A4G A15G	4.97 nM
C12G U28G	8.85 nM
C12G U28C	8.42 nM
A5C G16U	8.04 nM
G55A A67U	11.2 nM
G11A U29G	6.58 nM
C13G A43G	15.3 nM
G16A C17G	6.2 nM
U10G G34U	5.54 nM
C13G G14C	7.7 nM
A15G G16U	5.48 nM

Variant	Kd
C13G A15G	6.03 nM
A4U A15G	5.02 nM
A4U A15U	6.22 nM
A8U U61A	29.9 nM
U10A U23G	5.54 nM
A4G C13G	5.3 nM
C6G C17G	5.02 nM
U23G G44A	68.6 nM
A19G G65U	7.38 nM
A19G G65A	6.12 nM
A5G U10A	4.67 nM
A5G U10C	4.79 nM
A5G A52U	17 nM
G45C	39.5 nM
G14A	4.94 nM
U10G G30A	4.59 nM
C13G A59G	12.2 nM
A24G A43U	55.4 nM
A8G C66U	5.01 nM
C50U	12.2 nM
C50A	14.7 nM
C50G	6.31 nM
C6G G45U	9.94 nM
C6G G45A	91 nM

Variant	Kd
G7A U22G	7 nM
G7U G63U	15.8 nM
A8U G63A	15.3 nM
A8U G63U	11.1 nM
G34A U41G	7.5 nM
U22G C35A	7.18 nM
C12G C37G	7.38 nM
C6G A52U	16.1 nM
G16U C37U	21.9 nM
C9G U22C	6.33 nM
G16U A24G	7.15 nM
A4G U41C	73 nM
C12G A43G	26.1 nM
A5U U61A	41.2 nM
C6U A59G	69.1 nM
A5U G32A	4.34 nM
C17G G62A	28.8 nM
C13U A52U	10.1 nM
C13G U23C	5.7 nM
C6U C17U	6.39 nM
U10G C40G	5.38 nM
G14U U61A	36 nM
G14U U61C	86.8 nM
G7U C53U	4.6 nM

Variant	Kd
C9G A15U	7.39 nM
G14U G16U	7.62 nM
U22G A46U	33 nM
U22G A46G	35.8 nM
A15G A24G	6.12 nM
U22G C36G	7.35 nM
U22G C36A	10.1 nM
C6G A46G	40.5 nM
C13G G42A	49 nM
A5G C25G	6.52 nM
U10G G44C	34.8 nM
U23G C66U	6 nM
A4G C38A	44.4 nM
G7U U23C	4.06 nM
A5G C36U	6.13 nM
G7U U47G	7.97 nM
A8U G14A	7.4 nM
C9U C12G	6.92 nM
U10G	4.49 nM
U10A G14A	7.05 nM
A8G G54A	14.6 nM
A19G A31G	6.72 nM
U22G U23A	6.19 nM
A5U U41G	6.01 nM

Variant	Kd
G7U C36U	7.87 nM
A4G U61A	37.8 nM
A5U G11A	7.76 nM
A5G A31G	7.69 nM
G11U A67U	9.06 nM
G26C C27G	3.95 nM
U29C A43U	43.4 nM
C27A	4.28 nM
U10G G54U	6.86 nM
U29G U41A	78.7 nM
A24G G56A	11.9 nM
G7U C66U	6.12 nM
A8G A21U	5.17 nM
U41G A52U	16.4 nM
A8U U22C	5.14 nM
A4G A52C	6.42 nM
C49U	19.5 nM
A8G A31U	5.68 nM
A4U C53U	3.61 nM
U28C A39U	51.1 nM
C13G C27U	4.45 nM
C12G G54A	18.2 nM
A8G C9G	5.53 nM
A8G C9A	7.04 nM

Variant	Kd
G14U C38U	9.69 nM
C13G G64A	6.69 nM
G7C A8G	5.81 nM
U22G G58U	10.5 nM
C6U G42A	52.7 nM
G11U A15G	6.22 nM
C9G G16U	6.45 nM
A4U A8G	6.19 nM
A4U A8U	6.22 nM
G64A	7.74 nM
A4G A39C	30.7 nM
U10G C12G	5.4 nM
A4G G48U	8.36 nM
C6G G20A	6.35 nM
U29C C66U	5.81 nM
G7U C9U	6.52 nM
A8U U23C	5.3 nM
A8G G34A	4.84 nM
A5G C12U	6.51 nM
C6G C50G	5.53 nM
A4G A67C	5.34 nM
C13G A31G	7.08 nM
C12G G26A	4.12 nM
A5G G14A	6.54 nM

Variant	Kd
C12G G16U	7.23 nM
C6G G64U	6.35 nM
C6G G64C	6.39 nM
C6G G64A	7.6 nM
U29G C33G	6.45 nM
A52U	15.4 nM
A24G A31U	6.88 nM
C13G C17G	4.68 nM
A4C C6G	8.66 nM
G20A A24G	6.46 nM
G48C	85.4 nM
A24G U28G	8.97 nM
A24G U28C	12.3 nM
G63U G65U	5.32 nM
C9G A52U	14.9 nM
C6G G56U	4.89 nM
C13G U28A	4.22 nM
G16U U29G	6.38 nM
C13A U23G	5.96 nM
A21U U29G	5.33 nM
A5U A52U	18.4 nM
G7U G14U	6.73 nM
A4G C53G	7.58 nM
G16A	5.27 nM

Variant	Kd
G16U C25G	7.48 nM
C9G G11A	6.35 nM
U10G G48U	6.92 nM
A4U G14A	6 nM
U23G C25G	5.84 nM
G11U A24G	5.82 nM
A4G G56U	6.06 nM
G7U U41G	6.05 nM
G16U A31G	8.32 nM
A5U G63A	9.5 nM
G16U G20U	7.39 nM
A4G G20A	5.15 nM
G70U	5.07 nM
A4G G63U	11.1 nM
G7U U28G	8.81 nM
U10G C17U	4.88 nM
A4G G64U	7.6 nM
A5G A19G	5.88 nM
C66G	4.38 nM
C6U G11U	6.12 nM
C6U G11A	5.43 nM
C13A	5.28 nM
G11U A21G	7.69 nM
G7U G16A	6.97 nM

Variant	Kd
U29A A67U	5.96 nM
A8U C37U	13.2 nM
C6G C33U	5.41 nM
C12G A19G	5.93 nM
A5G A21G	5.66 nM
A5G A21U	6.3 nM
U10G C25G	5.26 nM
U10G C25U	5.86 nM
C12G G48A	9.02 nM
G7U C17G	6.28 nM
A4G G54U	6.61 nM
A8U C9G	6.03 nM
U10C G64A	9.5 nM
A52U C66U	15.1 nM
G11U U47G	7.92 nM
C12G U29C	6.33 nM
C12G U29A	5.65 nM
A4C C9G	7.49 nM
U22G A24G	5.62 nM
C13G G34A	8.12 nM
C13G G34U	5.43 nM
C12G G64A	8.49 nM
C13G A24U	7.79 nM
C6U A52U	23.1 nM

Variant	Kd
U10G G42A	42.8 nM
A31G G32U	4.81 nM
G7U A8G	5.66 nM
A5U G16A	8.1 nM
A4G G14A	5.98 nM
A24G G62A	26.1 nM
C9U U10G	5.19 nM
G14A A24G	5.71 nM
G14A C17U	5.62 nM
C33A	4.67 nM
A4G A19C	4.21 nM
A19U A21U	6.8 nM
G7U C37A	20.8 nM
G7U C37U	10.5 nM
C9G G42U	7.6 nM
C9G G34A	9.14 nM
U23G G26U	6.03 nM
G11U C12U	4.76 nM
G54A	11.8 nM
A5G G45U	7.32 nM
U10G U22C	4.95 nM
G14U A39U	32.5 nM
A39G G54A	23.3 nM
C6U U29A	5.66 nM

Variant	Kd
C13G G26A	4.79 nM
A4G G18U	5.96 nM
G16U G65U	7.8 nM
C6G U61G	7 nM
A52G C53U	6.67 nM
U10A C12G	6.47 nM
A24G C49U	13.4 nM
A8G C57U	6 nM
A4U G65U	6.16 nM
C13U A19G	6.42 nM
A4U U10A	4.41 nM
U29A A31G	5.67 nM
G7A G14U	6.75 nM
U22G G26A	5.64 nM
U41G G55A	7.84 nM
U41G G55U	7.2 nM
A52U G56A	99 nM
U29G U60C	11.4 nM
C13G U61A	38.3 nM
A19G A59G	36.8 nM
A4G	5.08 nM
U10G A15G	4.72 nM
A8U G55A	8.25 nM
A4G G42U	9.27 nM

Variant	Kd
C6G A59U	25.7 nM
U47G	6.05 nM
A4U A43G	40 nM
U10C A67U	5.45 nM
C53U	3.8 nM
G16U C57U	8.22 nM
A5U C57U	6.5 nM
U10G G64U	7.3 nM
U23G U41A	66.7 nM
C13G A21U	5.52 nM
A24G G64U	6.61 nM
U10A A67G	4.3 nM
A21U U41G	5.38 nM
C6A C9G	7.55 nM
A5U C38U	10.6 nM
C51G	4.48 nM
C13G C37G	6.46 nM
A21G G64A	9.49 nM
A5G A8C	9.31 nM
U22G U60G	7.18 nM
G7U C51U	7.54 nM
U41G A59U	31.7 nM
